Measurements reported in paper PMC4919611 (EBioMedicine, 2016).

What was measured:
[1] = test system: panel of 11 leukemia cell lines; experiment: Viability of a panel of 11 leukemia cell lines; format: cell-based; details: 48 h treatment, 11 cell lines
How it was run: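 Eleven leukemia lines grown in IMDM with 10% FBS. Plated at 5 × 10^5 cells/ml and treated 48 h with test compound at several doses or DMSO. DAPI-stained; at least 2 × 10^4 events acquired by flow cytometry. Viability taken as percent DAPI-negative cells relative to control.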

[2] = biological target: T1, CBFβ-RUNX1 Runt domain binding (Homo sapiens, UniProt Q13951); experiment: FRET assay of CBFβ; details: inhibition of CBFβ-Runt domain binding
T1 sequence (Q13951 1-141): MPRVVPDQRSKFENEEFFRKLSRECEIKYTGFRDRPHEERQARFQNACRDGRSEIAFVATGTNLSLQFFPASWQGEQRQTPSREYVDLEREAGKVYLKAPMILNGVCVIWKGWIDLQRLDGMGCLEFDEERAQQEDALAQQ
How it was run: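 FRET binding assay using 100 nM Cerulean-Runt domain and 100 nM Venus-CBFβ across a test compound concentration series. Read-out was the emission ratio at 525/474 nm. Run in duplicate.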

CBFβ = biological target: T2, CBFβ (Homo sapiens, UniProt Q13951); experiment: NMR detection of interaction with CBFβ; format: binding
T2 sequence (Q13951 1-141): T1 sequence (Q13951 1-141)
How it was run: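 CBFβ (1-141) in 50 mM KPi pH 7.5, 0.1 mM EDTA, 1 mM DTT, 5% DMSO, 5% D2O. HSQC: 150 μM protein titrated with 600 μM test compound at 800 MHz; 15N/13C shift perturbations taken with versus without compound. STD: 200 μM CBFβ, 2 mM compound, 600 MHz, 25 °C, saturation 500–2000 ms, on-resonance 0.4 ppm, off-resonance 30 ppm.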

CBFβ-RUNX1 binding = details: ref Cunningham et al., 2012; cited from earlier work
[3] = test system: CBFβ-Runt domain interaction; details: ref Cunningham et al., 2012; cited from earlier work
RUNX1 Runt domain = RUNX1 Runt domain (Homo sapiens, UniProt Q01196); experiment: NMR detection of interaction with RUNX1 Runt domain; format: binding
Sequence of RUNX1 Runt domain (Q01196 50-178 limits assumed): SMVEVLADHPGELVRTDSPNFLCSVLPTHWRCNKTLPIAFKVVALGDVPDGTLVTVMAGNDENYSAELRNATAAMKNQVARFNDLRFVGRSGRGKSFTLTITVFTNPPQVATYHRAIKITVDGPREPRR

| Structure (SMILES) | growth inhibition / activity against leukemia cell lines (in words) [1] | activity in the FRET assay (in words) [2] | interaction with CBFβ by NMR (CBFβ) | effect on CBFβ-RUNX1 binding in cells (CBFβ-RUNX1 binding) | effect in the alpha screen assay [3] | interaction with RUNX1 Runt domain by NMR (RUNX1 Runt domain) |
| --- | --- | --- | --- | --- | --- | --- |
| c1ccc(-c2nc3ccccc3[nH]2)nc1 [AI-4-88] | did not observe any activity | complete loss of activity |  |  |  |  |
| O=C1CN=C(c2ccc[nH]2)c2cc(Cl)ccc2N1 [Ro5-3335] |  | no effect | could not detect any interaction | does not show an effect | does not show significant effects | could not detect any interaction |
